Laboratory results from ChEMBL document CHEMBL2331221, “Potent elastase inhibitors from cyanobacteria: structural basis and mechanisms mediating cytoprotective and anti-inflammatory effects in bronchial epithelial cells” (J Med Chem, 2013).
The source made the active and inactive calls. No cut-off for these calls is given here.

Assays:
[1] = target: Kallikrein-8 (Homo sapiens) (UniProt O60259); experiment: Inhibition of Kallikrein-8 (unknown origin) using VPR-AMC substrate assessed as residual activity at 10 uM incubated for 15 mins prior to substrate addition measured for 2 hrs
Kallikrein-8 (Homo sapiens), sequence (O60259 whole entry): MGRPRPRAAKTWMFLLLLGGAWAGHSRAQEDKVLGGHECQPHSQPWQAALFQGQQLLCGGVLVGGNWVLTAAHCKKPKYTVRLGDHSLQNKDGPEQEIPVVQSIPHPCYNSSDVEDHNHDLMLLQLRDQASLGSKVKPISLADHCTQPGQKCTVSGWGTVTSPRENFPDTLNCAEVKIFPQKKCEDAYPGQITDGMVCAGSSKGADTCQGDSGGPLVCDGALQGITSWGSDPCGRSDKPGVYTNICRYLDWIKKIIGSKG
Summary of the method: (§1)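 Protease panel screen: enzyme and test inhibitor preincubated 15 min in the enzyme's reaction buffer, then substrate added. Reaction followed for 2 h, and activity was taken from the initial linear portion of the progress-curve slope. Enzyme, substrate, buffer and detection conditions for each target are given only in the paper's supporting table.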

[2] = target: Dipeptidyl peptidase 1 (Homo sapiens) (UniProt P53634); experiment: Inhibition of Cathepsin C (unknown origin) using Z-FR-AMC substrate assessed as residual activity at 10 uM incubated for 15 mins prior to substrate addition measured for 2 hrs; summary of the method: as §1
[3] = target: Dipeptidyl peptidase 9 (Homo sapiens) (UniProt Q86TI2); experiment: Inhibition of DPP9 (unknown origin) using H-GP-AMC substrate assessed as residual activity at 10 uM incubated for 15 mins prior to substrate addition measured for 2 hrs; summary of the method: as §1
[4] = target: Dipeptidyl peptidase 8 (Homo sapiens) (UniProt Q6V1X1); experiment: Inhibition of DPP8 (unknown origin) using H-GP-AMC substrate assessed as residual activity at 10 uM incubated for 15 mins prior to substrate addition measured for 2 hrs; summary of the method: as §1
Dipeptidyl peptidase 8 (Homo sapiens), sequence (Q6V1X1 whole entry, looked up): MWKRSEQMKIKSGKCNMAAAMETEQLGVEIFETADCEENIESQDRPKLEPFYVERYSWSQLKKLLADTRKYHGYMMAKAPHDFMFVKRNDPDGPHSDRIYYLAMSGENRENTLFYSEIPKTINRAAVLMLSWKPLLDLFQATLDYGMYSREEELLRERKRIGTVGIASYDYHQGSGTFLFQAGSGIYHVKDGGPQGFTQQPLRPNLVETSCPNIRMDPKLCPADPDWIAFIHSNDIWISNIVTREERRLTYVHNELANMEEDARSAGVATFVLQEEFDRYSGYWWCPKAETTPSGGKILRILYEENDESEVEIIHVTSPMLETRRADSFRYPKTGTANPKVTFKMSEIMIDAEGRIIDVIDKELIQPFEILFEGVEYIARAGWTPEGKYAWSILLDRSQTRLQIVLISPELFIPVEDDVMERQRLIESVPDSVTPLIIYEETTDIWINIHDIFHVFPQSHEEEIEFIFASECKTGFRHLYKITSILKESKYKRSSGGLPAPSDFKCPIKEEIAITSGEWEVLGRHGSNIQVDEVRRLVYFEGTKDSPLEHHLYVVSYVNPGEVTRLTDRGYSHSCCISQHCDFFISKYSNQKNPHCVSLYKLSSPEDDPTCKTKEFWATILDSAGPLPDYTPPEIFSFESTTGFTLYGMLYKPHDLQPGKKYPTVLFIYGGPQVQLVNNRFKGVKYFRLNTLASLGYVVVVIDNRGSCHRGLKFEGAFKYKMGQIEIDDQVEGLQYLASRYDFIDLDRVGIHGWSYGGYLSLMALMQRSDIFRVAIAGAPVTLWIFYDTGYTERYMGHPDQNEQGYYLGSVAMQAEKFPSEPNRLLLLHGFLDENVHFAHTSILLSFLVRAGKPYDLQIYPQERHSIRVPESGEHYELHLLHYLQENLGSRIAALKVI

[5] = Inhibition of Hepatitis C virus NS3/4A protease using Anaspec EnzoLyte substrate incubated for 15 mins prior to substrate addition measured for 2 hrs; design: species or system Hepacivirus hominis; summary of the method: as §1
[6] = Inhibition of porcine pancreatic elastase using Suc-AAA-pNa substrate incubated for 15 mins prior to substrate addition measured for 2 hrs; design: species or system Sus scrofa
Summary of the method: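 Elastase preincubated with test compound (DMSO) in Tris-HCl pH 8.0 for 15 min at room temperature; N-succinyl-Ala-Ala-Ala-p-nitroanilide then added (2 mM stock in Tris-HCl pH 8.0). Absorbance at 405 nm recorded every 30 s; activity as initial slope, percent of uninhibited reaction.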

[7] = Inhibition of human pancreatic Chymotrypsin using Suc-AAPF-pNa substrate incubated for 15 mins prior to substrate addition measured for 2 hrs
Summary of the method: (§2)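 Protease panel screen: enzyme and inhibitor preincubated 15 min in reaction buffer, then substrate added; reaction followed for 2 h and the initial linear part of the progress curve used for activity. Enzyme, substrate, buffer and detection details are given only in a supporting table.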

[8] = target: Cathepsin E (Homo sapiens) (UniProt P14091); experiment: Inhibition of Cathepsin E (unknown origin) using MCA-KPILFFRLK(Dnp)-D-R-NH2 substrate assessed as residual activity at 10 uM incubated for 15 mins prior to substrate addition measured for 2 hrs; summary of the method: as §1
Cathepsin E (Homo sapiens), sequence (P14091 whole entry): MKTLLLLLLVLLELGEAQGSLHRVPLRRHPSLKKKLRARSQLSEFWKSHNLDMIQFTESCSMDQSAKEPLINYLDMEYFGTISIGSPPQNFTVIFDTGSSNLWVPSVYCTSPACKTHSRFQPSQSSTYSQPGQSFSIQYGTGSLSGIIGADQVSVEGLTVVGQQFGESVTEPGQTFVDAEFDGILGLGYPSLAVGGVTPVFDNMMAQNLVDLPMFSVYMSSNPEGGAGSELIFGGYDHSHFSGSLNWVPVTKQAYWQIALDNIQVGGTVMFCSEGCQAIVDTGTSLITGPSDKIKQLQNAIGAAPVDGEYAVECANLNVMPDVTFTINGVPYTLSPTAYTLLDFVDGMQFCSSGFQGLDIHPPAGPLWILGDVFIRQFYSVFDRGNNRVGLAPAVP

[9] = target: Cathepsin D (Homo sapiens) (UniProt P07339); experiment: Inhibition of Cathepsin D (unknown origin) using MCA-KPILFFRLK(Dnp)-D-R-NH2 substrate assessed as residual activity at 10 uM incubated for 15 mins prior to substrate addition measured for 2 hrs; summary of the method: as §1
Cathepsin D (Homo sapiens), sequence (P07339 65-162 limits assumed): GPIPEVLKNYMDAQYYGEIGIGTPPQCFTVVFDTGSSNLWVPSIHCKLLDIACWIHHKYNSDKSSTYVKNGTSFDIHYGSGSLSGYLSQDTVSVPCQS
Cathepsin D (Homo sapiens), sequence (P07339 169-412 limits assumed): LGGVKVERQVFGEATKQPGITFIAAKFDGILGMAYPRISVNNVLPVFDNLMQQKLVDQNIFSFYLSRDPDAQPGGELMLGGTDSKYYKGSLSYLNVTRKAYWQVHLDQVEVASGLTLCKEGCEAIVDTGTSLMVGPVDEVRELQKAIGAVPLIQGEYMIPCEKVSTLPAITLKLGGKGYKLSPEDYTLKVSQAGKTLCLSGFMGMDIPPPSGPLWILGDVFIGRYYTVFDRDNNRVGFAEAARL

[10] = target: Disintegrin and metalloproteinase domain-containing protein 17 (Homo sapiens) (UniProt P78536); experiment: Inhibition of TACE (unknown origin) using MCA-PLAQAV-Dpa-RSSSR-NH2 substrate assessed as residual activity at 10 uM incubated for 15 mins prior to substrate addition measured for 2 hrs; summary of the method: as §2
[11] = target: Disintegrin and metalloproteinase domain-containing protein 9 (Homo sapiens) (UniProt Q13443); experiment: Inhibition of ADAM9 (unknown origin) using MCA-PLAQAV-Dpa-RSSSR-[…] substrate assessed as residual activity at 10 uM incubated for 15 mins prior to substrate addition measured for 2 hrs; summary of the method: as §1
Disintegrin and metalloproteinase domain-containing protein 9 (Homo sapiens), sequence (Q13443 whole entry, the tested form may be a part): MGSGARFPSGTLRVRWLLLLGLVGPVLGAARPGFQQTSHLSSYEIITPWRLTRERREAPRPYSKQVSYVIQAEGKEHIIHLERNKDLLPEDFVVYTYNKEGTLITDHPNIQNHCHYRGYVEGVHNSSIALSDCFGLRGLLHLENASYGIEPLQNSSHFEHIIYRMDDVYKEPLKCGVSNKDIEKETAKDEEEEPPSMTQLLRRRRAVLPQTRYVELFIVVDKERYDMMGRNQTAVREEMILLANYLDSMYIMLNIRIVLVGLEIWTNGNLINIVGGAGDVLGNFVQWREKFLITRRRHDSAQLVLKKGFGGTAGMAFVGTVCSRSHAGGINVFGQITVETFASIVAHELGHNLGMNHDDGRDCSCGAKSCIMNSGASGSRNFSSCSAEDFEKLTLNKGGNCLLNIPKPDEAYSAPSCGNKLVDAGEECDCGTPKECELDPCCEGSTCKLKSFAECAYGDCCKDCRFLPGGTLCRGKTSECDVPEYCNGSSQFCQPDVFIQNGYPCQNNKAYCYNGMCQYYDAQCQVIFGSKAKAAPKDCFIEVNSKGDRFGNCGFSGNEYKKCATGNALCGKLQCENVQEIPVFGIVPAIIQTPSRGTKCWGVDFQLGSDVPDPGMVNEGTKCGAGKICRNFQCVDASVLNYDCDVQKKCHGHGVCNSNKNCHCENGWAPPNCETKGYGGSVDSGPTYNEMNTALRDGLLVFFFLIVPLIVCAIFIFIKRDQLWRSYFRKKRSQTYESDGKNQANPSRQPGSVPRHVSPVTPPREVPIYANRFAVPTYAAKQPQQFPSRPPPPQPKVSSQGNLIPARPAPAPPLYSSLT

[12] = target: Collagenase 3 (Homo sapiens) (UniProt P45452); experiment: Inhibition of MMP13 (unknown origin) using (5-FAM/QXLTM) FRET peptide substrate assessed as residual activity at 10 uM incubated for 15 mins prior to substrate addition measured for 2 hrs; summary of the method: as §1
[13] = target: Macrophage metalloelastase (Homo sapiens) (UniProt P39900); experiment: Inhibition of MMP12 (unknown origin) using (5-FAM/QXLTM) FRET peptide substrate assessed as residual activity at 10 uM incubated for 15 mins prior to substrate addition measured for 2 hrs; summary of the method: as §1
Macrophage metalloelastase (Homo sapiens), sequence (P39900 106-470 limits assumed): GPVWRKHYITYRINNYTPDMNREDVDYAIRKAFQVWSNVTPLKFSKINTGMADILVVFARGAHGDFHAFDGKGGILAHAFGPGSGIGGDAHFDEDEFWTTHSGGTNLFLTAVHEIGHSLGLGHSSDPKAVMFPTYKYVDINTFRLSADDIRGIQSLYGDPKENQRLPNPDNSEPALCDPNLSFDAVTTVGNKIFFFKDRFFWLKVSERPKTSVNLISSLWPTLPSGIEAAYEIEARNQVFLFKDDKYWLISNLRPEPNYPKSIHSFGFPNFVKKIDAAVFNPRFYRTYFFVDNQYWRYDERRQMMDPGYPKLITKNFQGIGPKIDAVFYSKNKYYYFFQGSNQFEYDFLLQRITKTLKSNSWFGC

[14] = target: Stromelysin-2 (Homo sapiens) (UniProt P09238); experiment: Inhibition of MMP10 (unknown origin) using (5-FAM/QXLTM) FRET peptide substrate assessed as residual activity at 10 uM incubated for 15 mins prior to substrate addition measured for 2 hrs; summary of the method: as §1
[15] = target: Neutrophil collagenase (Homo sapiens) (UniProt P22894); experiment: Inhibition of MMP8 (unknown origin) using (5-FAM/QXLTM) FRET peptide substrate assessed as residual activity at 10 uM incubated for 15 mins prior to substrate addition measured for 2 hrs; summary of the method: as §2
Neutrophil collagenase (Homo sapiens), sequence (P22894 101-467 limits assumed): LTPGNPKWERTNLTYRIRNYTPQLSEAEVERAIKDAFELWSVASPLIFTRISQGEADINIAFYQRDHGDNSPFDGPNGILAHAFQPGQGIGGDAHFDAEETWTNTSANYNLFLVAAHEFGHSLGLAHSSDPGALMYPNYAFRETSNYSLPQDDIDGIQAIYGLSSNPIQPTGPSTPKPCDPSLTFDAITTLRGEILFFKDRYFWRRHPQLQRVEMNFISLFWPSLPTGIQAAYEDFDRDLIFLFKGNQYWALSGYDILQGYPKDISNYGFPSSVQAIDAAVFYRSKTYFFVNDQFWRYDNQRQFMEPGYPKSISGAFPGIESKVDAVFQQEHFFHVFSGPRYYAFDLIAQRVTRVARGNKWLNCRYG

[16] = target: Stromelysin-1 (Homo sapiens) (UniProt P08254); experiment: Inhibition of MMP3 (unknown origin) using (5-FAM/QXLTM) FRET peptide substrate assessed as residual activity at 10 uM incubated for 15 mins prior to substrate addition measured for 2 hrs; summary of the method: as §1
Stromelysin-1 (Homo sapiens), sequence (P08254 100-477 limits assumed): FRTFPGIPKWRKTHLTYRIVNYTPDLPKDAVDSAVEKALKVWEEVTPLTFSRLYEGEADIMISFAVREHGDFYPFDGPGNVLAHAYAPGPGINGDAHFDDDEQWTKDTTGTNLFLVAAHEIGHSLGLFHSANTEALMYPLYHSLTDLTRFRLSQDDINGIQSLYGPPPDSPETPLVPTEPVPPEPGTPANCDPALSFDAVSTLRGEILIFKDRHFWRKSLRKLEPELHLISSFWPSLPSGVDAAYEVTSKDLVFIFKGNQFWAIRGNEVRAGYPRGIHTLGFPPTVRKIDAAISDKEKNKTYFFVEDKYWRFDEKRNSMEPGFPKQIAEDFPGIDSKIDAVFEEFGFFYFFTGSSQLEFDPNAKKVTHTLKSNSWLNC

[17] = target: Interstitial collagenase (Homo sapiens) (UniProt P03956); experiment: Inhibition of MMP1 (unknown origin) using (5-FAM/QXLTM) FRET peptide substrate assessed as residual activity at 10 uM incubated for 15 mins prior to substrate addition measured for 2 hrs; summary of the method: as §1
[18] = target: Cathepsin Z (Homo sapiens) (UniProt Q9UBR2); experiment: Inhibition of Cathepsin X/Z (unknown origin) using MCA-RPPGFSAFK(Dnp) substrate assessed as residual activity at 10 uM incubated for 15 mins prior to substrate addition measured for 2 hrs; summary of the method: as §1
Cathepsin Z (Homo sapiens), sequence (Q9UBR2 whole entry): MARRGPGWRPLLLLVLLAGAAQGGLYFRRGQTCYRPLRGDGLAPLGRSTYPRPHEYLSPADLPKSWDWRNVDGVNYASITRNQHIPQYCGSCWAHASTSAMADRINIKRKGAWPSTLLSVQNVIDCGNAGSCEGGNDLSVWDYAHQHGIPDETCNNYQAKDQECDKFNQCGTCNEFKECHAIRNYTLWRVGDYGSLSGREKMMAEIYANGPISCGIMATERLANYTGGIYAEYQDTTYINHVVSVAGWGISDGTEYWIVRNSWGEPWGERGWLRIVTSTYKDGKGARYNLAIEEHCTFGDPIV

[19] = target: Cathepsin L2 (Homo sapiens) (UniProt O60911); experiment: Inhibition of Cathepsin V (unknown origin) using Z-FR-AMC substrate assessed as residual activity at 10 uM incubated for 15 mins prior to substrate addition measured for 2 hrs; summary of the method: as §1
Cathepsin L2 (Homo sapiens), sequence (O60911 whole entry): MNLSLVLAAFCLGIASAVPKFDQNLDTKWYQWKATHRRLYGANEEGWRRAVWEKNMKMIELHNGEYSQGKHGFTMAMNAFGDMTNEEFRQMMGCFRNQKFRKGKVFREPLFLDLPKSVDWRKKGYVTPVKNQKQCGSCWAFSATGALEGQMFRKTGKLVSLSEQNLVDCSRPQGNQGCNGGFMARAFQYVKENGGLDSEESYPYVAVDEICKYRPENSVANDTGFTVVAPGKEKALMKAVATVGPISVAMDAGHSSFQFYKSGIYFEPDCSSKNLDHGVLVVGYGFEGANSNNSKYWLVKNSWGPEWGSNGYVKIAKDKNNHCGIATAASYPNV

[20] = target: Pro-cathepsin H (Homo sapiens) (UniProt P09668); experiment: Inhibition of Cathepsin H (unknown origin) using R-AMC substrate assessed as residual activity at 10 uM incubated for 15 mins prior to substrate addition measured for 2 hrs; summary of the method: as §1
Pro-cathepsin H (Homo sapiens), sequence (P09668 116-335 limits assumed, other chains not shown): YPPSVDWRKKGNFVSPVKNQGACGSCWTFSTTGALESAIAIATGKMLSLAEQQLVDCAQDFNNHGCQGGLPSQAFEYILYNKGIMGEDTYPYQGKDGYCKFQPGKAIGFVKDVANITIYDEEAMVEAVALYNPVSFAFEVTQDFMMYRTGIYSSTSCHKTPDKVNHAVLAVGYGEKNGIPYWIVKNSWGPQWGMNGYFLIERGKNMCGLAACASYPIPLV

[21] = target: Cathepsin B (Homo sapiens) (UniProt P07858); experiment: Inhibition of Cathepsin B (unknown origin) using Z-FR-AMC substrate assessed as residual activity at 10 uM incubated for 15 mins prior to substrate addition measured for 2 hrs; summary of the method: as §1
[22] = target: Caspase-10 (Homo sapiens) (UniProt Q92851); experiment: Inhibition of Caspase 10 (unknown origin) using Ac-LEHD-AMC substrate assessed as residual activity at 10 uM incubated for 15 mins prior to substrate addition measured for 2 hrs; summary of the method: as §1
Tryptase gamma = Tryptase gamma (Homo sapiens, UniProt Q9NRR2); experiment: Inhibition of Tryptase gamma1 (unknown origin) using Z-GPR-AMC substrate incubated for 15 mins prior to substrate addition measured for 2 hrs; summary of the method: as §2
[23] = target: T1, Neutrophil elastase (Homo sapiens) (UniProt P08246); settings: 10 uM
T1 sequence (whole entry): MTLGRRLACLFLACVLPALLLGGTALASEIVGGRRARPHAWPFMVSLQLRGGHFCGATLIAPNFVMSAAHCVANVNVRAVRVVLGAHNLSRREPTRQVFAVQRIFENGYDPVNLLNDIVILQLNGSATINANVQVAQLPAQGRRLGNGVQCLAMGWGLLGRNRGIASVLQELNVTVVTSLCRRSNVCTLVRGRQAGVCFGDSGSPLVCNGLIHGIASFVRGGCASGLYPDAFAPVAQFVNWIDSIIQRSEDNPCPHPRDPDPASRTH

C/C=C1\NC(=O)[C@@H](NC(=O)[C@@H](NC(=O)[C@@H](COS(=O)(=O)[O-])OC)C(C)C)[C@@H](C)OC(=O)[C@H]([C@H](C)CC)NC(=O)[C@H](Cc2ccccc2)N(C)C(=O)[C@H](Cc2ccccc2)N2C(=O)[C@H](CC[C@H]2O)NC1=O.[Na+] [Symplostatin 5]
Activity [1]: 50%
Activity [2]: 50%
Activity [3]: 100%
Activity [4]: 100%
pIC50 [5]: > 5
pIC50 [6]: > 5
pIC50 [7]: 6.1
Activity [8]: 100%
Activity [9]: 100%
Activity [10]: 100%
Activity [11]: 100%
Activity [12]: 100%
Activity [13]: 100%
Activity [14]: 100%
Activity [15]: 100%
Activity [16]: 100%
Activity [17]: 100%
Activity [18]: 100%
Activity [19]: 100%
Activity [20]: 100%
Activity [21]: 100%
Activity [22]: 100%
IC50 (Tryptase gamma): < 10 µM
inhibition [23]: Active
